In series [1] the target is GABA-A receptor; anion channel. Nature of the series: Displacement of [3H]-muscimol from rat brain cortex GABAA receptor assessed as inhibition constant incubated for 1 hr by top-counter microplate scintillation counter method. The series is classed as cell membranes, Membrane. (Loss of bound radioactivity is the signal in a displacement assay; it reports binding, not function.)

The target in series [2] is T1, GABA A receptor alpha-2/beta-2/gamma-2 (Homo sapiens, UniProt P18507+P47869+P47870).
T1 sequence (P47870 whole entry): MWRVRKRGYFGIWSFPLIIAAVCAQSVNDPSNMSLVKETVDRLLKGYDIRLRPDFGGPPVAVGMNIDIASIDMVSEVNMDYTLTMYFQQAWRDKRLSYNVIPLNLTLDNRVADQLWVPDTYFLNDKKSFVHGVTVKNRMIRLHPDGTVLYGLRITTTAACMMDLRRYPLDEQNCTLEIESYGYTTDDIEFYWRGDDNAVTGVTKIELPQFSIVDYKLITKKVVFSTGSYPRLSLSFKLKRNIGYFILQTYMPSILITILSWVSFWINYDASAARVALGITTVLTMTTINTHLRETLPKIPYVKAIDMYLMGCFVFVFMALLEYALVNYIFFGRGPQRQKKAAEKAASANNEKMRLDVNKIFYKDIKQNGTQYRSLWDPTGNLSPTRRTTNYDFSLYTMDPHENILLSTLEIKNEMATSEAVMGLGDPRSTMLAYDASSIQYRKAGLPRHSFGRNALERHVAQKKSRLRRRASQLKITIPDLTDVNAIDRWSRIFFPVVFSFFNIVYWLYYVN
T1 sequence (P18507 whole entry): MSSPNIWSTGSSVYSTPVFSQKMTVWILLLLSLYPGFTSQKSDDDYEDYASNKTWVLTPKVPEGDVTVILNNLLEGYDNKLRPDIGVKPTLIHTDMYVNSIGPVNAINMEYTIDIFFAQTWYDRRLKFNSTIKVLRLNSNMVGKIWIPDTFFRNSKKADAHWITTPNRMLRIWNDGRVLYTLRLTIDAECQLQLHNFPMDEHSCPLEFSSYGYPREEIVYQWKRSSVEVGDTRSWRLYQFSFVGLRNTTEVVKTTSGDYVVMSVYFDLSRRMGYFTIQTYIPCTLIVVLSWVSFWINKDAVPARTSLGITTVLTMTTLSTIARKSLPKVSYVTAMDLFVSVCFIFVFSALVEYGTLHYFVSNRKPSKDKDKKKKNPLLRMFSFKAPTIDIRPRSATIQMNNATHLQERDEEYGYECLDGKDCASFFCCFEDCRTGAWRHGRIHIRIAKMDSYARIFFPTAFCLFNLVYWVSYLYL
T1 sequence (P47869 whole entry): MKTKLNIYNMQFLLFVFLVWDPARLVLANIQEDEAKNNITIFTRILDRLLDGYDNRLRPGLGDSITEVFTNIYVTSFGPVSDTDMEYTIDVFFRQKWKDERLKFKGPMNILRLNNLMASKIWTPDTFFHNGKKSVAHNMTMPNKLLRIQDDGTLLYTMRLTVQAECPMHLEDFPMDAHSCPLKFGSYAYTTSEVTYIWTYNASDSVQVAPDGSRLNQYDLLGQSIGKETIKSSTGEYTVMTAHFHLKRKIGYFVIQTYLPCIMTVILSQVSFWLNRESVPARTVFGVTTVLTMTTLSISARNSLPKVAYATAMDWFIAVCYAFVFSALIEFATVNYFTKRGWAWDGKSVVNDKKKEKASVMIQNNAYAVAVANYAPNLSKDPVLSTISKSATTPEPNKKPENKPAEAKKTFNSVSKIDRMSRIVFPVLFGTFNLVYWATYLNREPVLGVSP
Nature of the series: Antagonist activity at human alpha2beta2gamma2 GABAA receptor expressed in HEK cells by FMP assay. The series is classed as cell-based. Summed up: (§1)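 Human αβγ2 receptors in HEK293 cells: α1β2γ2 stably expressed, other αβγ2 subtypes transiently transfected into HEK293 Flp-In background cells (α:β:γ 1:1:2). FLIPR membrane potential assay with ΔRFU baseline to peak/plateau and GABA EC80 as agonist. IC50 from a four-parameter fit, at least three independent experiments.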

The target in series [3] is T2, Gamma-aminobutyric acid receptor subunit alpha-5/beta-2/gamma-2 (Homo sapiens, UniProt P18507+P31644+P47870).
T2 sequence (P47870 whole entry): T1 sequence (P47870 whole entry)
T2 sequence (P18507 whole entry): T1 sequence (P18507 whole entry)
T2 sequence (P31644 whole entry): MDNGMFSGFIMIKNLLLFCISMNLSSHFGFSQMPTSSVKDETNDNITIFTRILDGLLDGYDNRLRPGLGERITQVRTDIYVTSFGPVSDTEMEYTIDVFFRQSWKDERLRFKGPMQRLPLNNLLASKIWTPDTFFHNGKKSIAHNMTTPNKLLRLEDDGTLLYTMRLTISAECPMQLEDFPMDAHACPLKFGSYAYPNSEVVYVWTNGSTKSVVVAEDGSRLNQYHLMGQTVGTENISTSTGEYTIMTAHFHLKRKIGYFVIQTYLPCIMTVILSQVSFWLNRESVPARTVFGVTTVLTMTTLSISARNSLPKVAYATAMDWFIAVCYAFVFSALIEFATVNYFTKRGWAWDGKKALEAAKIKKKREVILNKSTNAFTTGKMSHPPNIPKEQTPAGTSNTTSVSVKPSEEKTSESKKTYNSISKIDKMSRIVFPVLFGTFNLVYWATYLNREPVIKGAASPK
Put plainly: Antagonist activity at human alpha5beta2gamma2 GABAA receptor expressed in HEK cells by FMP assay. The series is classed as cell-based. Summed up:
as §1

The target in series [4] is GABA-A receptor; anion channel. Nature of the series: Displacement of [3H]-muscimol from rat cortical synaptic membrane GABAA receptor assessed as inhibition constant by microscint-scintillation method. The series is classed as cell membranes, Cortex. A digest of the protocol:
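Rat cortical synaptic membranes, washed repeatedly in 50 mM Tris-HCl pH 7.4, 70–80 μg protein. Incubated at 0 °C with 5 nM [3H]-muscimol (final) and a range of test concentrations, then filtered and counted by scintillation. Nonspecific binding defined with 1.0 mM GABA. IC50 converted to Ki by Cheng–Prusoff, triplicate, three independent experiments.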

A short description of series [5]: Receptor occupancy at human GABA receptor.
Series [6] in a line: Apparent permeability of compound across apical to basolateral side in MDCK cells. Conditions: dog. The series is classed as ADME, cell-based, Canis lupus familiaris. Summed up: (§2)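 MDR1-transfected MDCK monolayers, 0.5 μM test compound added apically or basally. Bidirectional apparent permeability measured in triplicate. Efflux ratio is B→A permeability divided by A→B permeability.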

A short description of series [7]: Efflux ratio of apparent permeability across basolateral to apical side over apical to basolateral side in MDCK. The format is ADME, cell-based, Canis lupus familiaris. The note with it: dog. Summed up: as §2
The nature of series [8]: Induction of cell proliferation of human CD8-positive T cells at 50 uM measured after 96 hrs in presence of alprazolam by flow cytometry analysis relative to control. The format is functional. Summed up: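 Human PBMC from leukocyte cones were CFSE-stained (5 μM) and held at high density overnight. They were then stimulated with soluble anti-CD3 OKT3 (100 pg/mL) plus alprazolam 33 μM, with test compound at 50 μM, for 96 h. CD4+/CD8+ proliferation was measured by CFSE dilution on flow cytometry, at least six independent experiments.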

Series [9] has as its system CD8-positive T cell. Nature of the series: Induction of cell proliferation of mouse CD8-positive T cells at 50 uM measured after 48 hrs in presence of alprazolam by flow cytometry analysis relative to control. The format is functional, cell-based. A digest of the protocol:
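Splenocytes from female BALB/c mice were CFSE-stained (5 μM) and stimulated with soluble anti-CD3 145.2C11 (33 ng/mL) plus alprazolam 100 μM, with test compound at 50 μM, for 48 h. CD4+/CD8+ proliferation was measured by CFSE dilution on flow cytometry, at least six independent experiments.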
On the technique in general: In flow cytometry, cells or beads pass a laser one at a time.

The source made the active and inactive calls. The calls are words filed in the database; no cut-off is given here.

In general, Ki refers to the dissociation constant of the complex between target and ligand, obtained from inhibition or displacement. For orientation: pIC50 means −log10 of the IC50, conventionally taken in molar units. One may read the Papp A→B as how fast a substance crosses the layer from the apical side. As a reminder, the efflux ratio is a quotient of directional permeabilities that is used to spot active efflux.

Take `O=C(Nc1cccc(C(=O)N2CCC3(CCNCC3)CC2)c1)c1cccs1`: in series [1], the inhibitory constant (Ki) worked out at 20 nM. Also, the IC50 in series [2] is 320 nM; in series [2] (read-out: pIC50 (converted)), 324 nM; in series [3], 51 nM; in [3] (read-out: pIC50 (converted)), 51.3 nM.
`CC(=O)Nc1cccc(C(=O)N2CCC3(CCNCC3)CC2)c1`: in [1], the inhibition constant Ki is 560 nM. The IC50 in series [2] is 2960 nM; in series [2] (read-out: pIC50 (converted)), 2950 nM; in series [3], 590 nM; in series [3] (read-out: pIC50 (converted)), 589 nM.
In the case of `Cc1ccc(C(=O)N2CCC3(CCNCC3)CC2)cc1`, the Ki in series [4] was found to be 520 nM.
For `Cc1cccc(C(=O)N2CCC3(CCNCC3)CC2)c1`, in series [4], the inhibition constant Ki was 180 nM. The pIC50 in series [5] came to 7.152. The apparent permeability from apical to basolateral (Papp A→B) in [6] turned out to be 1.3 ×10⁻⁶ cm/s. The efflux ratio in series [7] was 11.5. Moreover, in series [8], the Activity was 20%. Also, in [9], the result was Active.

Values taken from ChEMBL document CHEMBL5096209, “Structure-Activity Studies of 3,9-Diazaspiro[5.5]undecane-Based γ-Aminobutyric Acid Type A Receptor Antagonists with Immunomodulatory Effect” (J Med Chem, 2021).
